Screening data from PubChem BioAssay.
HTRA1 inh – inhibitors of human serine peptidase HTRA1; Q92743; recombinant HTRA1, FP-rhodamine activity-based probe, fluorescence polarization; inhibition, % at 5.96 µM; 0.5% of 340,000 active; in the data active means inhibition above about 36%;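 further: 0% = enzyme with DMSO and 100% = wells lacking enzyme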
SIAE primary – human SIAE inhibition, primary screen; 0.69% of 370,000 active; SIAE FP-Rh probe binding, fluorescence polarization; inhibition, % at 9.66 µM;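 active means inhibition above a cutoff: mean of compounds within the control limits plus 3 SD of those, cut at about 17% in these data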;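 further: 0% = plate median of compound wells and 100% = probe without SIAE protein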
ABHD4 inh – inhibitors of mouse ABHD4; Q8VD66; purified mABHD4, FP-Rh probe fluorescence polarization; inhibition, % at 8.92 µM; 0.54% of 370,000 active; AID 720543;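 active means inhibition exceeding the mean over every tested compound plus 3 SD, cut at about 30% in these data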;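 further: 0% = plate median of compound wells and 100% = S159A mutant with DMSO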
Target sequence (Q8VD66 whole entry, looked up): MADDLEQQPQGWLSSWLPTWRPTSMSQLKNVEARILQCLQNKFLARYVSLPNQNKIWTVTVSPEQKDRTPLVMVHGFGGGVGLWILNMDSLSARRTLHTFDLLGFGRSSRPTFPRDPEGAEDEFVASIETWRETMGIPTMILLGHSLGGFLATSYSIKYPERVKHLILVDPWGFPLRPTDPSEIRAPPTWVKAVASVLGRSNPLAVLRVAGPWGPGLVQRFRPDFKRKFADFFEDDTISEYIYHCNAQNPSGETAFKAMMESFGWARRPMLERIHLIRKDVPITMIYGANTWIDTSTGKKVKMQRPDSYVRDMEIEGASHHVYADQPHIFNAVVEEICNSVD
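Assay system: Wild-type mouse ABHD4 protein | Medium: HEPES pH 7.0 buffer, 150 mM NaCl, 0.01% Pluronic F-127 | Incubation: Enzyme–compound pre-incubation 45 min, then probe 60 min, both 25 °C | Technique: Fluorescence polarization with parallel and perpendicular emission, 525/598 nm | Evaluation: % inhibition of FP-Rh probe binding versus controls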
TCR-CD3 inh – human TCR-CD3 binding inhibition; inhibition, % at 9.4 µM; AID 651800; 0.37% of 360,000 active; TAMRA-labeled TCR probe fluorescence, biochemical;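 further: recombinant mutant TCR 2C K166C tagged with TAMRA read by polarization; 0% = receptor in buffer alone and 100% = receptor with positive control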
ARNT-TACC3 inh – ARNT/TACC3 interaction disruption | 0.66% of 390,000 active | Q9Y6A5 | inhibition, % at 9.99 µM | AlphaScreen His-ARNT PAS-B/GST-TACC3 binding, luminescence; TACC3 fragment carries E629A point mutation;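 active means mean inhibition of replicates at least 50% and at least half of replicates each reaching 50%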;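 further: 0% = complete ARNT plus TACC3 wells and 100% = ARNT alone without TACC3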
BSA TAMRA ctr – BSA probe counter-screen for TCR-CD3 inhibitors; inhibition, % at 9.4 µM; shares compounds with TCR-CD3 inh; 10% of 1,200 active; TAMRA-labeled BSA probe fluorescence counterscreen; in the data active means inhibition above about 23%;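 further: 0% = buffer low control and 100% = reference high control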
TCR-CD3 inh conf – TCR-CD3 interaction inhibition, confirmation; 48% of 1,200 active; shares compounds with TCR-CD3 inh; inhibition, % at 9.4 µM; TAMRA-labeled TCR probe fluorescence binding assay; AID 652036
mABHD4 conf – confirmation of mouse ABHD4 inhibitors. purified mABHD4, FP-Rh probe fluorescence polarization. inhibition, % at 8.92 µM. shares compounds with ABHD4 inh. 55% of 1,800 active;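 active means mean inhibition across replicates above the hit cutoff set in the primary screen, cut at about 30% in these data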;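 further: 0% = wild-type ABHD4 with DMSO and 100% = catalytically dead S159A mutant with DMSO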
SIAE confirm – human SIAE inhibition, confirmation; shares compounds with SIAE primary; SIAE FP-Rh activity-based probe, fluorescence polarization; inhibition, % at 9.66 µM; 13% of 2,300 active; AID 1117263;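 active means mean inhibition of the replicates above the hit cutoff set in the primary screen, cut at about 17% in these data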;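 further: 0% = SIAE with DMSO and probe and 100% = probe without SIAE; inhibitors lower polarization as more probe stays unbound to SIAE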
* hit, by the source's call; i = inactive; / = no result shown. Sampled rows, rich in hits. Any-hit rate of the full collection: about 1.8%. Unless noted, no stated cut-off is given here; in the data, active means inhibition above about 19%; inactive means the rest.

SMILES	HTRA1 inh	SIAE primary	ABHD4 inh	TCR-CD3 inh	ARNT-TACC3 inh	BSA TAMRA ctr	TCR-CD3 inh conf	mABHD4 conf	SIAE confirm
CO[C@H]1CN(C)C(=O)c2cc(NS(=O)(=O)c3ccccc3)ccc2OC[C@@H](C)N(C(=O)NC(C)C)C[C@H]1C	/	/	/	/	-36.3	/	/	/	/
Clc1ccccc1N=Nc1ccccn1	26.8	20.3*	41.0*	27.6*	23.7	8.1	12.9	5.2	3.8
O=C(O)c1ccc(/C=N\Nc2ccc(S(=O)(=O)N3CCOCC3)cc2[N+](=O)[O-])cc1	-3.5	-4.8	-15.9	7.5	5.9	/	/	/	/
CC(C)NC(=O)N(C)C[C@H]1Oc2cc(C#C[C@@H](C)O)ccc2S(=O)(=O)N([C@@H](C)CO)C[C@@H]1C	/	/	/	/	-3.9	/	/	/	/
Cc1ccccc1S(=O)(=O)N1CCCCN2[C@H](CO)[C@@H](c3ccc(-c4cncnc4)cc3)[C@@H]2C1	/	/	/	/	-2.6	/	/	/	/
O=C1c2cccc3c(O)ccc(c23)C(=O)N1c1ccc(Cl)cc1	34.0	36.6*	57.1*	32.5*	8.6	26.2*	20.5*	30.6*	10.3
C[C@@H]1CN([C@H](C)CO)C(=O)Cc2cc(NS(=O)(=O)c3cn(C)cn3)ccc2O[C@@H]1CN(C)Cc1ccc(C(=O)O)cc1	/	/	/	/	6.4	/	/	/	/
COc1ccc(NC(=O)CSc2n[nH]c(-c3ccco3)n2)cc1	-8.6	3.7	6.0	11.8	2.5	/	/	/	/
CC(=O)Nc1ccc(NC(=O)CSc2nnc(-c3ccco3)o2)cc1	1.4	-3.2	-5.6	-8.9	-17.0	/	/	/	/
c1coc(-c2nc(-c3ccco3)c(-c3ccco3)nc2-c2ccco2)c1	74.1*	28.9*	54.2*	26.5*	-11.8	-6.6	8.1	43.3*	9.4
Cn1cc(/C=C(\NC(=O)c2ccccc2Cl)C(=O)N2CCOCC2)c2ccccc21	1.6	1.8	-1.6	-0.9	5.4	/	/	/	/
COc1cc(/C=N/Nc2nc3ccccc3s2)cc([N+](=O)[O-])c1O	13.6	-7.3	22.9	-5.3	-3.5	/	/	/	/
O=C(C[C@@H]1C=C[C@@H](NC(=O)CC2CC2)[C@@H](CO)O1)NCc1ccc(Cl)cc1	/	/	/	/	-7.0	/	/	/	/
COC(=O)C1=C(C)N(Cc2ccc(C(F)(F)F)cc2)C(=NCc2ccccc2)NC1c1cccc(C(F)(F)F)c1 (configuration not stated)	/	-0.7	23.0	0.4	/	/	/	/	/
Cc1cc(O)ccc1N/C=C1\CCCC1=O	31.5	46.1*	69.1*	33.7*	/	3.0	2.8	17.2	1.0
C[C@@H]1CN([C@@H](C)CO)S(=O)(=O)c2ccc(C#Cc3ccncc3)cc2O[C@@H]1CN(C)CC1CC1	/	/	/	/	1.3	/	/	/	/
COc1ccc(/C(C)=N/NC(=S)NCCc2ccccc2)c(O)c1	20.8	24.7*	7.9	22.3*	18.7	-6.0	7.2	/	23.5*
Nc1nc(N)c(N=O)c(Nc2ccc(Cl)c(Cl)c2)n1	/	8.4	30.8*	-2.8	/	/	/	33.0*	/
CC(=O)Nc1ccc(N2C(=O)c3cccc4c(O)ccc(c34)C2=O)cc1	34.4	26.1*	23.8	54.4*	-6.7	74.3*	51.8*	/	17.3*
O=C(Cc1csc(N2CCOCC2)n1)N/N=C/c1ccc(O)c(O)c1O	17.0	31.1*	22.1	41.0*	-2.2	-15.4	17.1	/	17.8*
Cn1ccc2c(N3CCCCCCC3)cc3c(c21)C1CCC3O1 (configuration not stated)	/	49.0*	39.9*	91.2*	/	-3.2	-0.9	5.6	5.6
COc1ccc(C#Cc2ccc3c(c2)[C@@H]2[C@@H](CCN2C(=O)c2ccccc2F)[C@H](CO)N3)cc1	/	/	/	/	21.3	/	/	/	/
O=C(O)C1CCCC2CN3CCc4c([nH]c5ccccc45)C3C(O)C21 (configuration not stated)	12.2	19.3*	21.8	26.7*	9.0	2.9	3.0	/	-3.3
CN(C)/C=C1\C=C2C(=O)c3ccccc3N2C1=O	29.7	20.9*	7.7	39.1*	-14.3	113.1*	74.3*	/	37.7*
C[C@@H]1CCCCO[C@H](CN(C)S(=O)(=O)c2ccccc2)[C@H](C)CN([C@H](C)CO)C(=O)c2cc(NS(=O)(=O)c3ccc(F)cc3)ccc2O1	/	/	/	/	-5.1	/	/	/	/
SMILES	HTRA1 inh	SIAE primary	ABHD4 inh	TCR-CD3 inh	ARNT-TACC3 inh	BSA TAMRA ctr	TCR-CD3 inh conf	mABHD4 conf	SIAE confirm
Nc1c(C(=O)NCC2CCCO2)sc2nc3c(c(-c4ccco4)c12)CC/C3=C\c1ccco1 (configuration not stated)	39.8*	22.8*	31.6*	38.9*	-1.6	-4.2	24.1*	29.2	15.9
O=C(C[C@H]1CC[C@@H]2[C@H](COC[C@@H](O)CN2Cc2cccc(Cl)c2)O1)Nc1nccs1	/	/	/	/	3.1	/	/	/	/
Cc1c(C(=O)NNC(=O)c2ccccc2O)oc2ccccc12	28.0	20.7*	23.7	22.5*	/	-9.0	25.4*	/	9.5
CC(=O)Nc1ccc(-c2csc(N/N=C(/C)c3ccccc3)n2)cc1	34.2	10.7	19.0	-9.7	11.2	/	/	/	/
COc1cc([N+](=O)[O-])cc(/C=N/NC(=O)c2ccc(NC(=O)c3ccc(C)cc3)cc2)c1O	7.7	18.1*	-6.2	27.4*	-3.8	-5.4	45.2*	/	11.5
O=C(NCCCN1CCOCC1)C1Nc2ccc(OC(F)(F)F)cc2C2C=CCC12 (configuration not stated)	28.5	12.8	13.9	-2.0	/	/	/	/	/
O=C(CNc1cccc2ccccc12)N/N=C/C(Br)=C/c1ccccc1	22.1	7.2	31.8*	2.6	5.5	/	/	2.9	/
C[C@H](CO)N1C[C@H](C)[C@H](CN(C)S(C)(=O)=O)Oc2c(NC(=O)NC3CCCCC3)cccc2C1=O	/	/	/	/	-1.9	/	/	/	/
O=C(CCCSc1ccccc1)Nc1nc(-c2ccco2)c(-c2ccco2)s1	-18.7	27.8*	-0.6	23.0*	2.1	-10.9	-2.9	/	-10.4
N#Cc1ccc(Nc2nc(-c3ccccc3)cs2)cc1	/	6.9	15.2	1.7	/	/	/	/	/
Oc1c(N=Nc2nn[nH]n2)ccc2ccccc12	/	24.7*	26.5	37.2*	/	146.2*	104.2*	/	44.0*
Cc1ccc(C(=O)Nc2nc(-c3ccco3)c(-c3ccco3)s2)o1	5.2	40.8*	36.0*	30.6*	7.4	-1.2	0.3	-12.8	-18.9
CCCCCN=C(N)N/N=C/c1c[nH]c2ccc(OC)cc12	11.9	-4.5	40.7*	-3.8	23.3	/	/	53.8*	/
CC=Cc1ccc2n(c1=O)C[C@@H]1[C@@H](CO)[C@H](C(=O)NC3CCC3)N(S(C)(=O)=O)[C@H]21 (mixture of isomers)	/	/	/	/	-1.8	/	/	/	/
Cc1cc2c(cc1S(=O)(=O)N1CCN(c3cccc(C)c3C)CC1)OCCN2C	-9.3	86.7*	128.9*	127.4*	10.4	-1.4	2.0	77.6*	57.8*
C[C@H]1CCCCO[C@@H](CN(C)S(=O)(=O)c2ccccc2)[C@@H](C)CN([C@@H](C)CO)C(=O)c2cc(NC(=O)NC3CCCCC3)ccc2O1	/	/	/	/	21.9	/	/	/	/
